Here are results for ten compounds from article PMC3799977 (Toxicology and applied pharmacology, 2012).

Data set [1] deals with T1, mouse RORα (Mus musculus, UniProt P51448).
T1 sequence (P51448 1-467 isoform P51448-2): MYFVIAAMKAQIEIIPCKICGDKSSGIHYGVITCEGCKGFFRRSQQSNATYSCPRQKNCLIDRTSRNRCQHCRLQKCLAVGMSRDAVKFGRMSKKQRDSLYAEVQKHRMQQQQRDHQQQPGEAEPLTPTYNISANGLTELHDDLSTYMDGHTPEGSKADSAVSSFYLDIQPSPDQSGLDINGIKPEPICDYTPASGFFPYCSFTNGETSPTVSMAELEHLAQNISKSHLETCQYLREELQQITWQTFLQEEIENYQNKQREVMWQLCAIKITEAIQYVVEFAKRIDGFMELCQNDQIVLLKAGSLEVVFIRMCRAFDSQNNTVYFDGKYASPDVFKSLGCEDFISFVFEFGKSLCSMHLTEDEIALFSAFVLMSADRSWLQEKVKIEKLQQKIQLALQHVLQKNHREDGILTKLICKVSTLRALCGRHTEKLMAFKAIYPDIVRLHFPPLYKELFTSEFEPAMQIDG
Briefly: CHO-K1 cell-based RORα reporter gene assay. The conditions noted are these: for RORα inverse agonistic activity (in words): Fig. 2A; for ROR activity (RORα): data not shown; for RIC20 (20% relative inhibitory concentration), RORα assay: inverse agonistic activity, CHO-K1 cells, 24 hr. Background: A reporter such as luciferase makes a cellular process visible.

Data set [2] has as its system IL-17A mRNA expression in EL4/shNC cells. Put plainly: IL-17A mRNA expression in control shRNA EL4/shNC cells. The note with it: 10 μM, PMA/ionomycin. Format: cell-based, mouse.
Data set [3] deals with IL-17A mRNA expression in mouse T lymphoma EL4 cells. Briefly: IL-17A mRNA expression in EL4 cells. Format: cell-based. The conditions noted are these: 6 h; for IL-17 gene expression, dose dependence: PMA/ionomycin-stimulated EL4 cells, 1, 3, 10 or 30 μM; for IL-17 mRNA expression, real-time PCR: highest dose 30 μM. Summed up:
(§1)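 EL4 cells were plated at 2 × 10^6 cells/ml in RPMI-1640 with 10% FBS. Next day they were stimulated with PMA (5 ng/ml) plus ionomycin (1 μM) and given vehicle or 1, 3, 10 or 30 μM test compound at 37°C for 6 h. TRIzol RNA was reverse-transcribed and TaqMan real-time PCR run, normalized to β-actin. Results were expressed relative to stimulated vehicle (=1), mean ± SD, three experiments.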
A general note: Real-time PCR tracks product formation cycle by cycle.

The subject of data set [4] is CHO-K1 cells. Briefly: Cytotoxicity check by β-galactosidase activity in the reporter gene assays. The conditions noted are these: highest dose (30 μM). It is filed as cell-based, Chinese hamster.
Data set [5] deals with RORγ mRNA expression in EL4 cells. Put plainly: RORγ mRNA expression in PMA/ionomycin-stimulated EL4 cells. Format: cell-based, mouse. The note with it: 6 h.
Data set [6] concerns IL-17A mRNA expression in EL4/shRorac cells. Put plainly: IL-17A mRNA expression in RORα/γ-knockdown EL4/shRorac cells. It is filed as cell-based, mouse. The conditions noted are these: 10 μM, PMA/ionomycin, RORα/γ double knockdown. The procedure, abridged:
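EL4/shRorac, a stable RORα/RORγ double-knockdown clone, was made by electroporating a GFP/Neo U6 vector carrying Rora and Rorc shRNAs, then selecting in G418. EL4/shNC (nonsilencing shRNA) served as control. Cells received 10 μM test compound with or without PMA/ionomycin. IL-17 mRNA was measured by real-time RT-PCR, normalized to β-actin, and expressed relative to stimulated vehicle-treated EL4/shNC (=1). Mean ± SD, three experiments.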

Data set [7] addresses RORα. The note with it: read-out: Ki, binding to RORα; ref Kumar et al. (2010); cited from earlier work.
The subject of data set [8] is RORα mRNA expression in EL4 cells. Put plainly: RORα mRNA expression in PMA/ionomycin-stimulated EL4 cells. It is filed as cell-based, mouse. The conditions noted are these: 6 h. The procedure, abridged:
as §1

Data set [9] deals with T2, mouse RORγ (Mus musculus, UniProt P51450).
T2 sequence (P51450 1-516): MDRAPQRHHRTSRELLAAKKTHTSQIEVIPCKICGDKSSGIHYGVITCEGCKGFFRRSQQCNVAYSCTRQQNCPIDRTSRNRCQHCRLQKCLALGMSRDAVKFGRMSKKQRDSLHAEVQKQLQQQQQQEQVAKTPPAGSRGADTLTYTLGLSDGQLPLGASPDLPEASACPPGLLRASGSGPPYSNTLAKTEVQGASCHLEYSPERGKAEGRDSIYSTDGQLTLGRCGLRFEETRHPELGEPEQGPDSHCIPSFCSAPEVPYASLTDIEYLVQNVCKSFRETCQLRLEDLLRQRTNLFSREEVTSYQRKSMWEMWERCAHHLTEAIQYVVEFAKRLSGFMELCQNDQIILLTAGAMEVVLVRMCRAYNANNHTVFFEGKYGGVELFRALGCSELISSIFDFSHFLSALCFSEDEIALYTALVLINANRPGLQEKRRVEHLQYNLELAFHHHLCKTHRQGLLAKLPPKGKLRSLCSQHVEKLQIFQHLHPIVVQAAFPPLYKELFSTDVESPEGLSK
Put plainly: CHO-K1 cell-based RORγ reporter gene assay. The conditions noted are these: for ROR activity (RORγ): data not shown; for RIC20 (20% relative inhibitory concentration), RORγ assay: inverse agonistic activity, CHO-K1 cells, 24 hr.

The mark [10] stands for this setting: PMA/ionomycin-stimulated EL4 cells.
[11] abbreviates: PMA/ionomycin-stimulated EL4 cells, 10 μM.

By Ki is commonly meant a dissociation constant, usually derived from enzyme kinetics or from competition with a known ligand. In the case of `O=S(=O)(c1ccccc1)N(CC(F)(F)F)c1ccc(C(O)(C(F)(F)F)C(F)(F)F)cc1` [T0901317, N-(2,2,2-trifluoroethyl)-N-[4-(2,2,2-trifluoro-1-hydroxy-1-trifluoromethyl-ethyl)-phenyl]-benzene sulfonamide, reference compound], the RORα agonistic activity entry in data set [1] (CHO cell-based reporter gene assay) is reported as “didn’t show any RORα/γ agonistic activity”. In addition, the “RORα inverse agonistic activity (in words)” value in data set [1] was “weak RORα inverse agonists”. In addition, the “IL-17A mRNA expression in EL4/shNC cells” value in data set [2] was “showed inhibitory effects on IL-17A mRNA expression”. Besides, in data set [3] (PMA/ionomycin-stimulated EL4 cells, 0.1, 1, 10 μM, Fig. 4A), the “IL-17A mRNA expression, qualitative RT-PCR” value was “inhibited IL-17A mRNA expression in a dose-dependent manner”. Moreover, the “IL-17A mRNA expression, real-time PCR” value in [3] (PMA/ionomycin-stimulated EL4 cells, 0.1, 1, and 10 μM) is “significantly inhibited IL-17A mRNA expression”. Also, the “IL-17A gene expression in non-stimulated EL4 cells” value in [3] (no PMA/ionomycin stimulation, qualitative RT-PCR) is recorded as “neither T0901317 nor the vehicle induced the expression of IL-17A gene”. In addition, the “cytotoxic effects based on β-galactosidase activity” value in [4] is listed as “except for the highest dose (30 μM)”. Moreover, the “RORγ mRNA expression” value in [5] was “did not affect”. The “IL-17 mRNA expression in EL4/shRorac cells” value in data set [6] is reported as “also suppressed IL-17 mRNA expression”. Further, the Ki in [7] is […]. For the same compound, in data set [8], the “RORα mRNA expression” value is listed as “did not affect”.
Take `CC(C)(C)C(O)C(Oc1ccc(-c2ccccc2)cc1)n1cncn1` (stereo not drawn) [bitertanol]: the “ROR activity (RORα)” value in data set [1] was “inactive”. Further, in data set [9], the “ROR activity (RORγ)” value was “inactive”.
As to `CCCC1COC(Cn2cncn2)(c2ccc(Cl)cc2Cl)O1` (stereo not drawn) [propiconazole], the “ROR activity (RORα)” value in data set [1] was “inactive”. Moreover, the “ROR activity (RORγ)” value in [9] is “inactive”.
On to `FC(F)C(F)(F)OCC(Cn1cncn1)c1ccc(Cl)cc1Cl` (stereo not drawn) [Tetraconazole], for which, in data set [1], the “RORα inverse agonistic activity (in words)” value is “did not show almost any inverse agonistic activity” and the “RIC20 (20% relative inhibitory concentration), RORα assay” value was more than 30 µM. In [3], the “IL-17 gene expression, dose dependence” value is “inhibit IL-17 gene expression in a dose-dependent manner”. In addition, in data set [3] (setting [10]), the “IL-17 mRNA expression, real-time PCR” value was “significantly suppressed IL-17 mRNAs”. Further, the “RIC20 (20% relative inhibitory concentration), RORγ assay” value in data set [9] was 15 µM.
Take `CCCN(CCOc1c(Cl)cc(Cl)cc1Cl)C(=O)n1ccnc1` [prochloraz]: in data set [1], the “ROR activity (RORα)” value is “inactive”. The “ROR activity (RORγ)” value in [9] was “inactive”.
Regarding `CCCOC/C(=N\c1ccc(Cl)cc1C(F)(F)F)n1ccnc1` [Triflumizole], the “RORα inverse agonistic activity (in words)” value in [1] is given as “weak RORα inverse agonists”. In addition, in data set [3] (setting [11]), the “IL-17A mRNA expression, real-time PCR” value is on record as “significantly inhibited”. Moreover, in [3], the “IL-17 gene expression, dose dependence” value is listed as “inhibit IL-17 gene expression in a dose-dependent manner”.
`C=CCOC(Cn1ccnc1)c1ccc(Cl)cc1Cl` (stereo not drawn) [Imazalil]: in data set [1], the “RORα inverse agonistic activity (in words)” value was “did not show almost any inverse agonistic activity” and the “RIC20 (20% relative inhibitory concentration), RORα assay” value was more than 30 µM. The “IL-17 gene expression, dose dependence” value in [3] is “inhibit IL-17 gene expression in a dose-dependent manner”. Further, the “IL-17 mRNA expression, real-time PCR” value in [3] (setting [10]) is listed as “significantly suppressed IL-17 mRNAs”. Further, in [9], the “RIC20 (20% relative inhibitory concentration), RORγ assay” value was 29 µM.
Turning to `CCCCC(O)(Cn1cncn1)c1ccc(Cl)cc1Cl` (stereo not drawn) [Hexaconazole], in [1], the “RORα inverse agonistic activity (in words)” value is listed as “weak RORα inverse agonists” and the “RIC20 (20% relative inhibitory concentration), RORα assay” value came to 21 µM. Also, the “IL-17A mRNA expression, real-time PCR” value in data set [3] (setting [11]) is “significantly inhibited”. Further, in [3], the “IL-17 gene expression, dose dependence” value is on record as “inhibit IL-17 gene expression in a dose-dependent manner”. For the same compound, in data set [9], the “RIC20 (20% relative inhibitory concentration), RORγ assay” value is 3.2 µM.
As to `CC(C)(C)C(=O)C(Oc1ccc(Cl)cc1)n1cncn1` (stereo not drawn) [triadimefon], the “ROR activity (RORα)” value in data set [1] was “inactive”. Further, in data set [9], the “ROR activity (RORγ)” value was “inactive”.
As for `Clc1ccc(CSC(Cn2cncn2)=Nc2ccc(Cl)cc2Cl)cc1` [Imibenconazole], in [1], the “RORα inverse agonistic activity (in words)” value is given as “weak RORα inverse agonists” and the “RIC20 (20% relative inhibitory concentration), RORα assay” value worked out at 10 µM. Also, the “IL-17A mRNA expression in EL4/shNC cells” value in data set [2] is on record as “showed inhibitory effects on IL-17A mRNA expression”. In addition, in [3] (setting [11]), the “IL-17A mRNA expression, real-time PCR” value is given as “strongly suppressed IL-17A mRNA expression”. Also, in data set [3], the “IL-17 gene expression, dose dependence” value is “inhibit IL-17 gene expression in a dose-dependent manner”. Besides, in data set [4], the “cytotoxic effects based on β-galactosidase activity” value is reported as “except for the highest dose (30 μM)”. In addition, in [9], the “RIC20 (20% relative inhibitory concentration), RORγ assay” value amounted to 3.3 µM. In [6], the “IL-17 mRNA expression in EL4/shRorac cells” value was “also suppressed IL-17 mRNA expression”.
